From ChEMBL document CHEMBL1671740, “Increased temperature enhances the antimicrobial effects of daptomycin, vancomycin, tigecycline, fosfomycin, and cefamandole on staphylococcal biofilms” (2010)
Converted amounts (≈) assume the structure as drawn. The source made the active and inactive calls. The rule behind the calls is not given here.

How the values were obtained:
Staphylococcus aureus [1] = experiment: Antimicrobial activity against Staphylococcus aureus isolated from human prosthetic joint infection site by […]; format: functional
[2] = system: Staphylococcus epidermidis; experiment: Antimicrobial activity against Staphylococcus epidermidis isolate OR1 treated in solution at 45 degC after 24 hrs; format: functional; settings: isolate OR1, 24 h
Summary of the method: (§1)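 Antimicrobials, as powder or in solution as used for MIC testing, held at 45°C for 1 and 24 h in three independent experiments. MICs were then determined by the CLSI microtiter plate method in cation-adjusted Mueller-Hinton medium, with MHB containing 50 μg/ml calcium for daptomycin. Values are median (range) […] in mg/liter.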

Staphylococcus [3] = experiment: Antimicrobial activity against Staphylococcus isolates biofilms assessed as decrease in bacterial load at 25 mg/litre at ambient temperature of 45 degC after 24 hrs relative to baseline; format: functional
Summary of the method: (§2)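 24-h static biofilms of the staphylococcal isolates were exposed to drug for 24 h at 35, 40 or 45°C. Biofilms were not fixed but scraped off and resuspended in MHB, then serially diluted and 0.1 ml plated on blood agar, read after 48 h at 35°C in ambient air. Done in duplicate as mean log10 CFU/ml; log reduction was taken versus untreated biofilm.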

Staphylococcus [4] = experiment: Antimicrobial activity against coagulase-negative Staphylococcus isolated from human prosthetic joint infection site by […]; format: functional
Staphylococcus aureus [5] = experiment: Antimicrobial activity against Staphylococcus aureus isolated from human preoperative skin by […]; format: functional
Staphylococcus aureus [6] = experiment: Antimicrobial activity against Staphylococcus aureus ATCC 29213 by […]; format: functional
[7] = system: Staphylococcus epidermidis; experiment: Antimicrobial activity against Staphylococcus epidermidis isolate KO8 isolated from healthy human skin by […]; format: functional
Staphylococcus [8] = experiment: Antimicrobial activity against Staphylococcus isolates biofilms assessed as decrease in bacterial load at 100 mg/litre at ambient temperature of 45 degC after 24 hrs relative to baseline; format: functional; summary of the method: as §2
[9] = system: Staphylococcus epidermidis; experiment: Antimicrobial activity against Staphylococcus epidermidis DSM3269 by […]; format: functional
Staphylococcus aureus [10] = experiment: Antimicrobial activity against Staphylococcus aureus ATCC 29213 administered as powder at 45 degC after 24 hrs; format: functional; settings: ATCC 29213, 24 h; summary of the method: as §1
Staphylococcus [11] = experiment: Antimicrobial activity against Staphylococcus isolates biofilms assessed as decrease in bacterial load at 100 mg/litre at ambient temperature of 40 degC after 24 hrs relative to baseline; format: functional; summary of the method: as §2
Staphylococcus [12] = experiment: Antimicrobial activity against coagulase-negative Staphylococcus isolated from human preoperative skin by […]; format: functional
Staphylococcus [13] = experiment: Antimicrobial activity against Staphylococcus isolates biofilms assessed as decrease in bacterial load at 100 mg/litre at ambient temperature of 35 degC after 24 hrs relative to baseline; format: functional; summary of the method: as §2
Staphylococcus [14] = experiment: Antimicrobial activity against Staphylococcus isolates biofilms assessed as change in optical density ratio of biofilms at 250 mg/litre at ambient temperature of 45 degC after 24 hrs relative to baseline; format: functional
Summary of the method: (§3)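 Static microtiter biofilms of 34 clinical S. aureus and CoNS isolates from orthopedic implant infections or preoperative skin, plus reference strains. Inoculum was McFarland 0.5 diluted 1:100 in calcium-supplemented MHB, grown 24 h at 35°C in ambient air. Established biofilms were exposed to drug for 24 h at 35, 40 or 45°C, then formalin-fixed and stained with 1% crystal violet for 5 min, and OD read at 550 nm in quadruplicate.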

Staphylococcus [15] = experiment: Antimicrobial activity against Staphylococcus isolates biofilms assessed as change in optical density ratio of biofilms at 1000 mg/litre at ambient temperature of 35 degC after 24 hrs relative to baseline; format: functional; summary of the method: as §3
Staphylococcus [16] = experiment: Antimicrobial activity against Staphylococcus isolates biofilms assessed as change in optical density ratio of biofilms at 250 mg/litre at ambient temperature of 40 degC after 24 hrs relative to baseline; format: functional; summary of the method: as §3
Staphylococcus [17] = experiment: Antimicrobial activity against Staphylococcus isolates biofilms assessed as change in optical density ratio of biofilms at 250 mg/litre at ambient temperature of 35 degC after 24 hrs relative to baseline; format: functional; summary of the method: as §3
Staphylococcus [18] = experiment: Antimicrobial activity against Staphylococcus isolates biofilms assessed as change in optical density ratio of biofilms at 1000 mg/litre at ambient temperature of 40 degC after 24 hrs relative to baseline; format: functional; summary of the method: as §3
Staphylococcus [19] = experiment: Antimicrobial activity against Staphylococcus isolates biofilms assessed as change in optical density ratio of biofilms at 1000 mg/litre at ambient temperature of 45 degC after 24 hrs relative to baseline; format: functional; summary of the method: as §3
Staphylococcus [20] = experiment: Antimicrobial activity against Staphylococcus isolates biofilms assessed as decrease in bacterial load at 5 to 100 mg/litre at ambient temperature of […] after 24 hrs relative to baseline; format: functional, organism-based
Summary of the method: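 Static 24-h biofilms of staphylococcal isolates (S. aureus, CoNS) and reference strains were grown at 35°C in calcium-supplemented MHB from a 1:100-diluted McFarland 0.5 inoculum. They were then exposed to drug at 5, 25 or 100 mg/liter for 24 h at 35, 40 or 45°C. Biofilms were scraped into MHB, serially diluted and plated on blood agar (35°C, 48 h), in duplicate, giving mean log10 CFU/ml against untreated.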

For `CCCCCCCCCC(=O)N[C@@H](Cc1c[nH]c2ccccc12)C(=O)N[C@H](CC(N)=O)C(=O)N[C@@H](CC(=O)O)C(=O)N[C@@H]1C(=O)NCC(=O)N[C@@H](CCCN)C(=O)N[C@@H](CC(=O)O)C(=O)N[C@H](C)C(=O)N[C@@H](CC(=O)O)C(=O)NCC(=O)N[C@H](CO)C(=O)N[C@@H]([C@H](C)CC(=O)O)C(=O)N[C@@H](CC(=O)c2ccccc2N)C(=O)O[C@@H]1C`, the MIC (Staphylococcus aureus [1]) was 0.125 µg/mL (≈ 0.0771 µM), the MIC [2] was 1 µg/mL (≈ 0.617 µM) and the “fold change (FC)” value (Staphylococcus [3]) was 1.2. For the same compound, the MIC (Staphylococcus [4]) was 0.125 µg/mL (≈ 0.0771 µM), the MIC (Staphylococcus aureus [5]) was 0.125 µg/mL (≈ 0.0771 µM) and the MIC (Staphylococcus aureus [6]) was 0.125 µg/mL (≈ 0.0771 µM). For the same compound, the MIC [7] was 0.25 µg/mL (≈ 0.154 µM), the “fold change (FC)” value (Staphylococcus [8]) was 3.3 and the MIC [9] was 0.25 µg/mL (≈ 0.154 µM). For the same compound, the MIC (Staphylococcus aureus [10]) was 0.5 µg/mL (≈ 0.309 µM), the “fold change (FC)” value (Staphylococcus [11]) was 3.6 and the MIC (Staphylococcus [12]) was 0.25 µg/mL (≈ 0.154 µM). The “fold change (FC)” value (Staphylococcus [13]) was 2.
For `C[C@@H]1O[C@@H]1P(=O)(O)O` [FOSFOMYCIN], the Ratio (Staphylococcus [14]) was 0.69, the MIC (Staphylococcus aureus [1]) was 4 µg/mL (≈ 29 µM) and the MIC [2] was 32 µg/mL (≈ 232 µM). For the same compound, the Ratio (Staphylococcus [15]) was 0.78, the MIC (Staphylococcus [4]) was 16 µg/mL (≈ 116 µM) and the Ratio (Staphylococcus [16]) was 0.75. For the same compound, the MIC (Staphylococcus aureus [5]) was 64 µg/mL (≈ 464 µM), the Ratio (Staphylococcus [17]) was 1.01 and the MIC (Staphylococcus aureus [6]) was 4 µg/mL (≈ 29 µM). It also gave an MIC [7] of 16 µg/mL (≈ 116 µM), an MIC [9] of 1 µg/mL (≈ 7.24 µM) and an MIC (Staphylococcus aureus [10]) of 1 µg/mL (≈ 7.24 µM). For the same compound, the MIC (Staphylococcus [12]) was 32 µg/mL (≈ 232 µM), the Activity (Staphylococcus [13]) was “inactive” and the Ratio (Staphylococcus [18]) was 0.65. For the same compound, the Ratio (Staphylococcus [19]) was 0.63.
`CN[C@H](CC(C)C)C(=O)N[C@H]1C(=O)N[C@@H](CC(N)=O)C(=O)N[C@H]2C(=O)N[C@H]3C(=O)N[C@H](C(=O)N[C@H](C(=O)O)c4cc(O)cc(O)c4-c4cc3ccc4O)[C@H](O)c3ccc(c(Cl)c3)Oc3cc2cc(c3O[C@@H]2O[C@H](CO)[C@@H](O)[C@H](O)[C@H]2O[C@H]2C[C@](C)(N)[C@H](O)[C@H](C)O2)Oc2ccc(cc2Cl)[C@H]1O` [VANCOMYCIN] was tested, and the Activity (Staphylococcus [20]) was “inactive”, the MIC (Staphylococcus aureus [1]) was 0.5 µg/mL (≈ 0.345 µM) and the MIC [2] was 2 µg/mL (≈ 1.38 µM). The MIC (Staphylococcus [4]) was 2 µg/mL (≈ 1.38 µM), the MIC (Staphylococcus aureus [5]) was 0.5 µg/mL (≈ 0.345 µM) and the MIC (Staphylococcus aureus [6]) was 0.5 µg/mL (≈ 0.345 µM). It also gave an MIC [7] of 1 µg/mL (≈ 0.69 µM), an MIC [9] of 2 µg/mL (≈ 1.38 µM) and an MIC (Staphylococcus aureus [10]) of 0.5 µg/mL (≈ 0.345 µM). For the same compound, the MIC (Staphylococcus [12]) was 0.75 µg/mL (≈ 0.518 µM) and the Activity (Staphylococcus [13]) was “inactive”.
